Measurements taken from ChEMBL document CHEMBL1124831, “Conjugate addition ligands of opioid antagonists. Methacrylate esters and ethers of 6 alpha- and 6 beta-naltrexol” (J Med Chem, 1990).

Legend:
[1] = biological target: T1, Opioid receptors; mu/kappa/delta (Homo sapiens, UniProt P41145+P41143+P35372); assay: Irreversible inhibition of 1 nM DAGO binding against Opioid receptors from unwashed bovine caudate membrane at 10 nM in presence of NaCl; design: scale not given: the % may be the effect or the level left; conditions: Bos taurus, target entry is the homologue from another species
T1 sequence (P35372 whole entry, looked up): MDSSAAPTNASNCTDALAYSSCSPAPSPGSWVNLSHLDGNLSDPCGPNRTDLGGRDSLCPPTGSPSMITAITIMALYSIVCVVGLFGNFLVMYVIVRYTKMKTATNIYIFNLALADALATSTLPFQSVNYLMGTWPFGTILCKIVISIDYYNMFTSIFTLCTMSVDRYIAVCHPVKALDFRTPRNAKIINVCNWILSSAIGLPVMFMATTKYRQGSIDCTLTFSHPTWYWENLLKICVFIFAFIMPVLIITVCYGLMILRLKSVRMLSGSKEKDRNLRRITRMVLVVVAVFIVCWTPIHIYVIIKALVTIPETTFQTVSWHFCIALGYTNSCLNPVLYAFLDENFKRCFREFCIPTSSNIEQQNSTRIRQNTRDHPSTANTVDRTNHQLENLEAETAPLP
T1 sequence (P41143 whole entry, looked up): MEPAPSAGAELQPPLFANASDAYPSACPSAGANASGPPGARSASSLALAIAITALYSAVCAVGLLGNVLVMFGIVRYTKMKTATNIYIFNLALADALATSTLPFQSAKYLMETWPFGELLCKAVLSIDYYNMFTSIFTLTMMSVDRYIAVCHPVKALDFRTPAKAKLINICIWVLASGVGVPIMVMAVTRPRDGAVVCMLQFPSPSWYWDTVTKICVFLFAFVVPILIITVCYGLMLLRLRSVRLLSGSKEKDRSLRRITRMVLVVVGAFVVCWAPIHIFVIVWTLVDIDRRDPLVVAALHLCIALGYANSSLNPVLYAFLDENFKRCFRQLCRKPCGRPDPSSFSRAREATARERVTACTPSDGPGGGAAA
T1 sequence (P41145 whole entry, looked up): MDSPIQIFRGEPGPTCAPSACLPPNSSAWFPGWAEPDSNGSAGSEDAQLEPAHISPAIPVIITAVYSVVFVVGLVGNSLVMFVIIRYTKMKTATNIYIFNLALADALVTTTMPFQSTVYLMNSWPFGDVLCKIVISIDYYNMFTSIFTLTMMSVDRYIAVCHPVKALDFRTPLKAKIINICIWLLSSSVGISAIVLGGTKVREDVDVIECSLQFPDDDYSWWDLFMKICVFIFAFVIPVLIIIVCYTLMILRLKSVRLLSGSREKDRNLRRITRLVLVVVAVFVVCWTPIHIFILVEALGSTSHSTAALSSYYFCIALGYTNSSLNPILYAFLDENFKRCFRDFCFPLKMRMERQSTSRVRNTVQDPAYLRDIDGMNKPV

[2] = biological target: T1, Opioid receptors; mu/kappa/delta; conditions: Bos taurus; at 20 nM
[3] = biological target: T1, Opioid receptors; mu/kappa/delta; assay: In vitro binding affinity against Opioid receptors from bovine caudate nucleus determined in presence of [3H]- bremazocine (0.5 nM); assay type: protein assay, Bos taurus; conditions: target entry is the homologue from another species
Outline: (§1)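 Crude bovine striatal membranes were stored at -70 °C. Competitor was tested at five concentrations, with nonspecific binding defined by 10 μM naloxone. Incubation was 45 min at 25 °C in 50 mM Tris-HCl or potassium phosphate, pH 7.4, with 1 mM EDTA. Read-out was GF/B filtration and scintillation counting. IC50 is from duplicates or triplicates.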

[4] = biological target: T1, Opioid receptors; mu/kappa/delta; conditions: Bos taurus; at 20 nM; remark: listed apart in the source
Mu-type opioid receptor = Mu-type opioid receptor (Bos taurus, UniProt P79350); assay: In vitro binding affinity against Opioid receptor mu 1 from bovine caudate nucleus determined in presence of [3H]DAGO (1 nM)
Sequence of Mu-type opioid receptor (P79350 whole entry): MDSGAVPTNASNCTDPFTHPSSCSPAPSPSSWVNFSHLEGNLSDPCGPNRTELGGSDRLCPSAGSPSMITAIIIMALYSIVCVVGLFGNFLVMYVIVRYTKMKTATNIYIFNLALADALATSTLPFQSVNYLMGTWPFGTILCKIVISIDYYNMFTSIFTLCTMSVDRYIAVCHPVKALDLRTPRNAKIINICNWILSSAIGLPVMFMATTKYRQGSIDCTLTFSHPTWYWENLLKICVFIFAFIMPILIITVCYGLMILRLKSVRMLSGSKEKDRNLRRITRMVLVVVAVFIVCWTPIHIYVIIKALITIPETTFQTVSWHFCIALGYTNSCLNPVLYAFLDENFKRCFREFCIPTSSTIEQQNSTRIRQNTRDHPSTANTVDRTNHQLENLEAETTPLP
Outline: as §1, with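 “°C. […]” for “°C.”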

Mus musculus = species: Mus musculus; assay: Antagonist activity against morphine was determined […] in mice using tail flick assay; assay type: functional
Outline: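 Mouse tail-flick test against morphine given sc, run by the Committee on Problems of Drug Dependence. The antagonist dose giving 50% blockade (AD50, mg/kg) is reported with 95% confidence limits.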

[5] = biological target: T1, Opioid receptors; mu/kappa/delta; assay: Irreversible inhibition of 1 nM DAGO binding against Opioid receptors from protected bovine caudate membrane at 10 nM in presence of NaCl; design: scale not given: the % may be the effect or the level left; conditions: Bos taurus, target entry is the homologue from another species
[6] = biological target: T1, Opioid receptors; mu/kappa/delta; conditions: Bos taurus; at 100 nM
[7] = biological target: T1, Opioid receptors; mu/kappa/delta; conditions: Bos taurus; at 100 nM; remark: listed apart in the source
[8] = biological target: T1, Opioid receptors; mu/kappa/delta; conditions: Bos taurus; at 100 nM; remark: listed apart in the source
[9] = biological target: T1, Opioid receptors; mu/kappa/delta; conditions: Bos taurus; at 100 nM; remark: listed apart in the source
[10] = biological target: T1, Opioid receptors; mu/kappa/delta; conditions: Bos taurus; at 100 nM; remark: listed apart in the source
[11] = biological target: T1, Opioid receptors; mu/kappa/delta; conditions: Bos taurus; at 20 nM; remark: listed apart in the source

SMILES	Control [1] [%]	Control [2] [%]	IC50 [3] [nM]	Control [4] [%]	IC50 (Mu-type opioid receptor) [nM]	AD50 (Mus musculus) [mg/kg]	Control [5] [%]	Control [6] [%]	Control [7] [%]	Control [8] [%]	Control [9] [%]	Control [10] [%]	Control [11] [%]
C=C(CO[C@@H]1CC[C@@]2(O)[C@H]3Cc4ccc(O)c5c4[C@@]2(CCN3CC2CC2)[C@H]1O5)C(=O)OC	20	59	12	35	1.5	0.02	95	–	–	–	–	–	–
C=C1CC2(CCC3(O)[C@H]4Cc5ccc(O)c6c5[C@@]3(CCN4CC3CC3)C2O6)OC1=O (some centres undefined)	–	–	6	–	1.8	–	–	50	85	16	–	–	–
O=C1CC[C@@]2(O)[C@H]3Cc4ccc(O)c5c4[C@@]2(CCN3CC2CC2)[C@H]1O5 [NALTREXONE]	–	–	–	–	–	0.007	–	–	–	–	–	–	–
C=C(C)C(=O)OC1CCC2(O)C3Cc4ccc(O)c5c4[C@@]2(CCN3CC2CC2)C1O5 (some centres undefined)	–	–	5	–	1	0.02	–	–	–	–	39	100	–
C=C(COC1CCC2(O)C3Cc4ccc(O)c5c4[C@@]2(CCN3CC2CC2)C1O5)C(=O)OC (some centres undefined)	–	79	2.4	17	0.18	0.07	–	–	–	–	–	–	96
C=C(C)C(=O)O[C@H]1CC[C@@]2(O)[C@H]3Cc4ccc(O)c5c4[C@@]2(CCN3CC2CC2)[C@H]1O5	–	–	20	–	6.8	0.02	–	–	–	–	22	100	–
